Data published in ChEMBL document CHEMBL2146381, “Structure-activity relationship (SAR) study of ethyl 2-amino-6-(3,5-dimethoxyphenyl)-4-(2-ethoxy-2-oxoethyl)-4H-chromene-3-carboxylate (CXL017) and the potential of the lead against multidrug resistance in cancer treatment” (J Med Chem, 2012).

Assays:
[1] = tested on: HL-60; assay: Cytotoxicity against human HL60 cells assessed as cell viability after 48 hrs by celltiter-blue assay; type: functional, cell-based; conditions: HL-60, 48 h
Procedure, shortened: (§1)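 Tumour cell growth inhibition was measured in vitro, following the lab's established procedure. IC50 values are the mean of at least two independent experiments, each run in triplicate.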

[2] = tested on: CCRF-CEM; assay: Cytotoxicity against human CCRF-CEM cells assessed as cell viability after 48 hrs by celltiter-blue assay; type: functional, cell-based; procedure, shortened: as §1
[3] = tested on: K562; assay: Ratio of IC50 for doxorubicin-resistant human K562 cells to IC50 for human K562 cells; type: functional
Procedure, shortened: (§2)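 Each resistant subline and its matched parental line were tested in the same growth-inhibition assay, with IC50 taken as the mean of at least two independent experiments in triplicate. The MDR/parental IC50 ratio is reported as relative sensitivity: above 1 means resistance, below 1 means collateral sensitivity. Parental lines came from different sources for each resistant pair.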

[4] = tested on: CCRF-CEM; assay: Ratio of IC50 for human CCRF-CEM/VLB100 cells IC50 for human CCRF-CEM cells; type: functional; procedure, shortened: as §2
[5] = tested on: HL-60; assay: Ratio of IC50 for human HL60/MX2 cells to IC50 for human HL60 cells; type: functional; procedure, shortened: as §2
[6] = tested on: CCRF-CEM; assay: Ratio of IC50 for human CCRF-CEM/VM-1-5 cells IC50 for human CCRF-CEM cells; type: functional; procedure, shortened: as §2
[7] = tested on: CCRF-CEM; assay: Ratio of IC50 for human CCRF-CEM/C2 cells IC50 for human CCRF-CEM cells; type: functional; procedure, shortened: as §2
[8] = tested on: HL-60; assay: Ratio of IC50 for doxorubicin-resistant human HL60 cells to IC50 for human HL60 cells; type: functional; procedure, shortened: as §2
[9] = tested on: K562; assay: Ratio of IC50 for human K562/HHT300 cells to IC50 for human K562 cells; type: functional; procedure, shortened: as §2
[10] = tested on: K562; assay: Cytotoxicity against human K562 cells assessed as cell viability after 48 hrs by celltiter-blue assay; type: functional, cell-based; conditions: K562, 48 h; procedure, shortened: as §1
[11] = tested on: HL-60; assay: Ratio of IC50 for human HL60/ADR cells to IC50 for human HL60 cells; type: functional; procedure, shortened: as §2
[12] = tested on: HL-60; assay: Ratio of IC50 for daunorubicin-resistant human HL60 cells to IC50 for human HL60 cells; type: functional; procedure, shortened: as §2

Row | Structure (SMILES) | IC50 [1] [nM] | IC50 [2] [nM] | Ratio IC50 [3] | Ratio IC50 [4] | Ratio IC50 [5] | Ratio IC50 [6] | Ratio IC50 [7] | Ratio IC50 [8] | Ratio IC50 [9] | IC50 [10] [nM] | Ratio IC50 [11] | Ratio IC50 [12]
1 | C#CCOC(=O)CC1C(C(=O)OCC)=C(N)Oc2ccc(-c3ccc(N)cc3)cc21 (racemic) | 10500 | – | – | – | – | – | – | – | – | – | – | –
2 | C#CCOC(=O)CC1C(C(=O)OCC#C)=C(N)Oc2ccc(-c3ccc(N)cc3)cc21 (racemic) | 610 | 1470 | 1.08 | 0.93 | 1 | 0.42 | 0.54 | 0.6 | 1.1 | 2360 | 0.26 | 0.27
3 | CCOC(=O)CC1C(C(=O)OCC)=C(N)Oc2ccc(-c3cccc(NC)c3)cc21 (racemic) | 7450 | – | – | – | – | – | – | – | – | – | – | –
4 | C#CCOC(=O)CC1C(C(=O)OCC)=C(N)Oc2ccc(-c3cccc(NC)c3)cc21 (racemic) | 7130 | – | – | – | – | – | – | – | – | – | – | –
5 | C#CCOC(=O)CC1C(C(=O)OCC#C)=C(N)Oc2ccc(-c3cccc(NC)c3)cc21 (racemic) | 880 | – | – | – | – | – | – | – | – | – | – | –
6 | C#CCOC(=O)CC1C(C(=O)OCC#C)=C(N)Oc2ccc(-c3cccc(N(C)C)c3)cc21 (racemic) | 12000 | – | – | – | – | – | – | – | – | – | – | –
7 | C#CCOC(=O)CC1C(C(=O)OCC)=C(N)Oc2ccc(-c3cccc(NCC)c3)cc21 (racemic) | 17200 | – | – | – | – | – | – | – | – | – | – | –
8 | C#CCOC(=O)CC1C(C(=O)OCC#C)=C(N)Oc2ccc(-c3cccc(NCC)c3)cc21 (racemic) | 1860 | – | – | – | – | – | – | – | – | – | – | –
9 | C#CCOC(=O)CC1C(C(=O)OCC#C)=C(N)Oc2ccc(-c3cccc(NC(=O)CCl)c3)cc21 (racemic) | 5300 | – | – | – | – | – | – | – | – | – | – | –
10 | CCOC(=O)CC1C(C(=O)OCC)=C(N)Oc2ccc(-c3cccc(C(N)=O)c3)cc21 (racemic) | 5400 | – | – | – | – | – | – | – | – | – | – | –
11 | C#CCOC(=O)CC1C(C(=O)OCC#C)=C(N)Oc2ccc(-c3cccc(-n4cnnn4)c3)cc21 (racemic) | 1620 | – | – | – | – | – | – | – | – | – | – | –
12 | C#CCOC(=O)CC1C(C(=O)OCC#C)=C(N)Oc2ccc(-c3ccc(NC)cc3)cc21 (racemic) | 2450 | – | – | – | – | – | – | – | – | – | – | –
13 | C#CCOC(=O)CC1C(C(=O)OCC#C)=C(N)Oc2ccc(-c3ccc(N(C)C)cc3)cc21 (racemic) | 2560 | – | – | – | – | – | – | – | – | – | – | –
14 | C#CCOC(=O)CC1C(C(=O)OCC)=C(N)Oc2ccc(-c3ccc(NCC)cc3)cc21 (racemic) | 33000 | – | – | – | – | – | – | – | – | – | – | –
15 | C#CCOC(=O)CC1C(C(=O)OCC#C)=C(N)Oc2ccc(-c3ccc(NCC)cc3)cc21 (racemic) | 7270 | – | – | – | – | – | – | – | – | – | – | –
16 | CCOC(=O)CC1C(C(=O)OCC)=C(N)Oc2ccc(-c3cc(OC)cc(OC)c3)cc21 (racemic) | 10700 | – | – | – | – | – | – | – | – | – | – | –
17 | CN(C)CC[C@H](CSc1ccccc1)Nc1ccc(S(=O)(=O)NC(=O)c2ccc(N3CCN(Cc4ccccc4-c4ccc(Cl)cc4)CC3)cc2)cc1[N+](=O)[O-] [ABT 737] | 760 | 740 | 2.7 | 0.3 | 1.5 | 2.2 | 0.2 | 19.7 | 2.3 | 34700 | 4.5 | 4.9
18 | Nc1ccn([C@@H]2O[C@H](CO)[C@@H](O)[C@@H]2O)c(=O)n1 [CYTARABINE] | 49 | 6 | 1.5 | 1 | 0.4 | 6.5 | 4.1 | 7.5 | 7 | 14000 | 0.1 | –
19 | COc1cccc2c1C(=O)c1c(O)c3c(c(O)c1C2=O)C[C@@](O)(C(=O)CO)C[C@@H]3O[C@H]1C[C@H](N)[C@H](O)[C@H](C)O1 [DOXORUBICIN] | 40 | 110 | >10 | – | 5.3 | >15 | 6.7 | >100 | >20 | 440 | >15 | >50
20 | COc1cc([C@@H]2c3cc4c(cc3[C@@H](O[C@@H]3O[C@@H]5CO[C@@H](C)O[C@H]5[C@H](O)[C@H]3O)[C@H]3COC(=O)[C@H]23)OCO4)cc(OC)c1O [ETOPOSIDE] | 110 | 240 | >15 | 8.6 | 9 | >50 | 2.5 | >200 | >1000 | 2300 | >10 | >50
21 | O=C1c2c(O)ccc(O)c2C(=O)c2c(NCCNCCO)ccc(NCCNCCO)c21 [MITOXANTRONE] | 16 | 36 | 5.1 | 2.3 | >20 | >30 | 3 | >20 | >10 | 510 | 2.4 | >10
22 | C/C=C(/C)C(=O)O[C@H]1C(C)=C2[C@H]([C@@H]1OC(=O)CCCCCCC)[C@@](C)(OC(C)=O)C[C@H](OC(=O)CCC)[C@@]1(O)[C@H]2OC(=O)[C@@]1(C)O [THAPSIGARGIN] | 7 | 270 | 4.2 | 7.7 | 0.02 | 1 | 1.45 | >50 | >10 | 170 | 1 | >50
23 | CC[C@]1(O)C[C@H]2CN(CCc3c([nH]c4ccccc34)[C@@](C(=O)OC)(c3cc4c(cc3OC)N(C=O)[C@H]3[C@@](O)(C(=O)OC)[C@H](OC(C)=O)[C@]5(CC)C=CCN6CC[C@]43[C@@H]65)C2)C1 [VINCRISTINE] | 0.06 | 0.17 | >1000 | >1000 | 1 | 1 | 1 | >1000 | >1000 | 0.1 | 1 | –
